Test results: ChEMBL document CHEMBL5647686, “B cell receptor-induced phosphorylation of Pyk2 and focal adhesion kinase involves integrins and the Rap GTPases and is required for B cell spreading” (J Biol Chem, 2009)
Calls of active or inactive are those of the source. The rule behind the calls is not given here.

How the values were obtained:
A20 [1] = test: Inhibition of anti-Ig-induced SRC dependent overall protein tyrosine phosphorylation in mouse A20 cells under suspension conditions at 0.15 to 5 uM incubated for 45 mins before being stimulated with anti-IgG for 20 mins by immunoblotting; assay type: cell-based; settings: dose 0.15-5 µM, time 65.0 min
Outline: (§1)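 A20 cells held in suspension in modified HEPES-buffered saline were treated with inhibitor at graded concentrations or DMSO for 45 min, then stimulated with 20 μg/ml anti-IgG for 20 min. Unstimulated controls were kept 45 min plus 20 min without stimulus. Cold lysis buffer was added, and lysates cleared. Pyk2 immunoprecipitates were blotted with 4G10 anti-Tyr(P) and reprobed for Pyk2. Whole lysates were blotted with 4G10 for total phosphotyrosine and for phospho-Erk.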

[2] = Toxicity in mouse A20 cells by 7-amino-actinomycin D staining; assay type: cell-based
A20 [3] = test: Inhibition of anti-Ig-induced tyrosine phosphorylation of ERK in mouse A20 cells under suspension conditions at 0.15 to 5 uM incubated for 45 mins before being stimulated with anti-IgG for 20 mins by immunoblotting; assay type: cell-based; settings: dose 0.15-5 µM, time 65.0 min; outline: as §1
[4] = target: Tyrosine-protein kinase SYK (Mus musculus) (UniProt P48025); test: Inhibition of anti-Ig-induced SYK dependent overall protein tyrosine phosphorylation in mouse A20 cells under suspension conditions at 0.15 to 5 uM incubated for 45 mins before being stimulated with anti-IgG for 20 mins by immunoblotting; assay type: cell-based; settings: dose 0.15-5 µM, time 65.0 min; outline: as §1
Tyrosine-protein kinase SYK (Mus musculus), sequence (P48025 whole entry, looked up): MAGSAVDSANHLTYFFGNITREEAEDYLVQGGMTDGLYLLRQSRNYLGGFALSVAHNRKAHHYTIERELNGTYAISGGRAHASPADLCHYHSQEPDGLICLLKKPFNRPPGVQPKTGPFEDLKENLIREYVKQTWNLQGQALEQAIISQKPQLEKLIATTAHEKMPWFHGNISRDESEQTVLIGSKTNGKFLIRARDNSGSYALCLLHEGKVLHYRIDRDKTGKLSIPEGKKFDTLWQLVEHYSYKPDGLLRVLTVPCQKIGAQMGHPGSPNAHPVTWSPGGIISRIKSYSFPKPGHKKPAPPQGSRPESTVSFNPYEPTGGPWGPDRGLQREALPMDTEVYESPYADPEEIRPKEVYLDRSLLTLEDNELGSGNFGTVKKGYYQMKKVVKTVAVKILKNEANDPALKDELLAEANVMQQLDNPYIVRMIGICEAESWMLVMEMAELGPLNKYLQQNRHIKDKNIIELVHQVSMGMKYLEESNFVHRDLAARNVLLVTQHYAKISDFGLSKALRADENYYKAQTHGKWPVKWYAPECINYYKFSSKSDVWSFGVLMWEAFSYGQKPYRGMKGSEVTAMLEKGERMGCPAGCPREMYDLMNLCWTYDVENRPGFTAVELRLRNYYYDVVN

[5] = target: Protein-tyrosine kinase 2-beta (Mus musculus) (UniProt Q9QVP9); test: Inhibition of anti-Ig-induced tyrosine phosphorylation of Pyk2 in mouse A20 cells plated on collagen/fibronectin ECM at 0.15 to 5 uM incubated for 45 mins before being stimulated with anti-IgG for 20 mins by immunoblotting; assay type: cell-based; settings: dose 0.15-5 µM, time 65.0 min
Protein-tyrosine kinase 2-beta (Mus musculus), sequence (Q9QVP9 whole entry, looked up): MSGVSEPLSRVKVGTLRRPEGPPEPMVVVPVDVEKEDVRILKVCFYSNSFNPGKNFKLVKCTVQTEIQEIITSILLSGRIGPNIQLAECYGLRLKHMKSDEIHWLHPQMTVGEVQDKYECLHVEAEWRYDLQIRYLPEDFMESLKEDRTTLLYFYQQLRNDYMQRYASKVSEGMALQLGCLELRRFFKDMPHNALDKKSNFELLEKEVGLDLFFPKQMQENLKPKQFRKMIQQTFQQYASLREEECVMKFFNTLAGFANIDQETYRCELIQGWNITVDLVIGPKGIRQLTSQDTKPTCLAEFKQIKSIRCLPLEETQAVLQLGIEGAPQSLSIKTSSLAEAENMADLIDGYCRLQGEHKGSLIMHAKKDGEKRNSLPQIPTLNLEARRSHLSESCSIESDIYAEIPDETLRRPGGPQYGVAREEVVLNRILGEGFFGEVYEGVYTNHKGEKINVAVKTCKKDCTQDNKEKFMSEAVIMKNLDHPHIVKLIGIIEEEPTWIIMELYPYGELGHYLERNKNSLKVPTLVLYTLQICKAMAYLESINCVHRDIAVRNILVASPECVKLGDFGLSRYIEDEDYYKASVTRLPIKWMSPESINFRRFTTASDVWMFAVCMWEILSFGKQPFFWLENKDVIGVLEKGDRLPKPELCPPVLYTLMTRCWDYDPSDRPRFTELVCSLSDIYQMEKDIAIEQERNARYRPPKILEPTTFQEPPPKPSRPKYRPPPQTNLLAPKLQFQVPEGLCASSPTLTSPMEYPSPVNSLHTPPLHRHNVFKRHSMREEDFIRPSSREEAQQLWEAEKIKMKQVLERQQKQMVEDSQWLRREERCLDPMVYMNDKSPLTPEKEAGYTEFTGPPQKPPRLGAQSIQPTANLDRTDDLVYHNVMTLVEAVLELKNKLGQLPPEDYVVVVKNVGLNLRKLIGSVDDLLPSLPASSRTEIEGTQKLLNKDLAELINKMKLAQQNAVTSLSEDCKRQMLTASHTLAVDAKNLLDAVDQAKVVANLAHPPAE

A20 [6] = test: Inhibition of anti-Ig-induced tyrosine phosphorylation of FAK in mouse A20 cells plated on collagen/fibronectin ECM conditions at 0.15 to 5 uM incubated for 45 mins before being stimulated with anti-IgG for 20 mins by immunoblotting; assay type: cell-based; settings: dose 0.15-5 µM, time 65.0 min
A20 [7] = test: Inhibition of LFA-1 Ab-induced B-cell spreading in mouse A20 cells plated on anti-LFA-1 Ab coated plates at 2.5 uM for 1 to 3 hrs by immunofluorescence assay; assay type: functional, cell-based; settings: time 1-3 hrs
Outline: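 A20 B lymphoma cells pretreated 45 min with DMSO or 2.5 μm inhibitor, then added to wells coated overnight at 4 °C with 2.63 μg/cm² rat anti-mouse LFA-1 mAb and blocked with 2% BSA/PBS. Incubated at 37 °C in RPMI 1640 with 2% FCS for 1 or 3 h. Cells scored as spread when phase dark, elongated or irregular with membrane processes. Percentage of adherent cells spread; mean ± S.E., >150 cells per experiment, three experiments; one-tailed paired t test vs DMSO.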

[8] = target: Protein-tyrosine kinase 2-beta (Mus musculus) (UniProt Q9QVP9); test: Inhibition of anti-Ig-induced tyrosine phosphorylation of Pyk2 in mouse A20 cells at 0.15 to 5 uM incubated for 45 mins before being stimulated with anti-IgG for 20 mins by immunoblotting; assay type: cell-based; settings: dose 0.15-5 µM, time 65.0 min; outline: as §1
[9] = target: Protein-tyrosine kinase 2-beta (Mus musculus) (UniProt Q9QVP9); test: Inhibition of […] tyrosine phosphorylation of Pyk2 in mouse A20 cells induced by clustering LFA-1 with plate-bound Abs at 2.5 to 5 uM incubated for 45 mins before being stimulated with anti-LFA-1 Abs for 30 mins by immunoblotting; assay type: cell-based; settings: dose 2.5-5 µM, time 75.0 min
Outline: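 A20 cells pretreated 45 min with inhibitor or DMSO were added for 30 min to wells coated with 2.63 μg/cm² anti-LFA-1 Abs. Lysates were cleared, and Pyk2 or FAK immunoprecipitates were blotted with 4G10 anti-Tyr(P).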

A20 [10] = test: Inhibition of anti-IgG-induced B-cell spreading in mouse A20 cells plated on fibronectin assessed as reduction in number of A20 cells that developed an elongated and spread morphology at 2.5 uM for 1 to 4 hrs by immunofluorescence assay; assay type: functional, cell-based; settings: time 1-4 hrs
Outline: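 A20 cells pretreated 45 min with DMSO or 2.5 μm inhibitor in RPMI 1640 with 2% FCS, plated at 37 °C on wells coated with 2.63 μg/cm² fibronectin (BSA-blocked), and stimulated with 10 μg/ml soluble anti-IgG for 1, 2 or 4 h. Phase-dark cells with elongated or irregular shape counted as spread. Percentage of adherent cells; >150 cells counted per experiment, three experiments; one-tailed paired t test.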

CN(c1ccccc1CNc1nc(Nc2ccc3c(c2)CC(=O)N3)ncc1C(F)(F)F)S(C)(=O)=O
inhibition (A20 [1]): inactive | Activity [2]: Non-Toxic | inhibition (A20 [3]): inactive | inhibition [4]: inactive | inhibition [5]: Active | inhibition (A20 [6]): Active | inhibition (A20 [7]): Active | inhibition [8]: Active | inhibition [9]: Active | inhibition (A20 [10]): Active
